Laboratory results published in ChEMBL document CHEMBL4422612, “Small Molecule Inhibitor that Stabilizes the Autoinhibited Conformation of the Oncogenic Tyrosine Phosphatase SHP2” (J Med Chem, 2019).
Substitutions are numbered along the chain they refer to. Activity calls are given as the source filed them.

Legend:
NCI-H596 = assay: Growth inhibition of human NCI-H596 cells after 48 hrs by cell proliferation-based assay; type: functional
Summary of the method: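 H661 (PTPN11 N58S/+) and H596 (WT PTPN11) lung cancer cells exposed to a concentration series for 48 h, DMSO as control. Cell number measured by One Solution proliferation assay. Triplicates from one of three repeated experiments.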

[1] = target: T1, Tyrosine-protein phosphatase non-receptor type 11 (Mus musculus) (UniProt P35235); assay: Inhibition of SHP2 in mouse Ba/F3 cells assessed as reduction in IL3-stimulated ERK phosphorylation pretreated for 4 hrs followed by IL3 stimulation and measured after 5 to 60 mins by Western blot analysis; type: cell-based
T1 sequence (whole entry): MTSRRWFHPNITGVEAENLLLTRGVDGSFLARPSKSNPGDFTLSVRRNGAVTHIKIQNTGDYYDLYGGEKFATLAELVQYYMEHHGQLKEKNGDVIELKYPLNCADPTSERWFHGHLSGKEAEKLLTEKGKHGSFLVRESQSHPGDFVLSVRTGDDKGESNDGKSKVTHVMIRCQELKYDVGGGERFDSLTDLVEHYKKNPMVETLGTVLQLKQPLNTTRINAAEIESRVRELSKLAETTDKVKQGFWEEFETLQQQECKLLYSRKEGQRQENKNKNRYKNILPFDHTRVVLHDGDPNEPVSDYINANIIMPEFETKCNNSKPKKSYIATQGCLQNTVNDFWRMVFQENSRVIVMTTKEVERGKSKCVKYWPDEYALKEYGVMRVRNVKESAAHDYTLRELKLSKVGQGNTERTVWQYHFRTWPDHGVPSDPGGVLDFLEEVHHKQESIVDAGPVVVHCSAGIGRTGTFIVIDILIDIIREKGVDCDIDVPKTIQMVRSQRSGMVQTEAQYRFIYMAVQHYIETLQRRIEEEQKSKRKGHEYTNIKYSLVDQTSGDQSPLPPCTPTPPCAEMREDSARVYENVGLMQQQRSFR
Summary of the method: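 Ba/F3 cells starved overnight in serum- and cytokine-free RPMI1640. Treated with 20 µM compound for 4 h, then IL-3 (2 ng/mL) for the indicated times. RIPA lysates (50 µg) immunoblotted for p-Erk, p-Akt, p-Jak2 and p-Stat5, then reprobed for total proteins. Representative of three experiments.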

[2] = target: T2, Tyrosine-protein phosphatase non-receptor type 11 (Homo sapiens) (UniProt Q06124); assay: Inhibition of human wild-type full length SHP2 at 20 uM using H-Glu-Phe-pTyr-Ala-Glu-Val-Gly-Arg-Ser-ProPro-Asp-Pro-Ala-Lys as substrate in presence of 0.001% Triton X
T2 sequence (whole entry): T1 sequence (whole entry) with V450M, V550A, R590K
Summary of the method: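 Full-length SHP2 or SHP1 (0.1 µg) preincubated with compound 30 min at room temperature in 25 mM Tris-HCl pH 7.4, 50 mM NaCl, 5 mM DTT, 2.5 mM EDTA. Phospho-peptide substrate added to 50 µM final; 30 min at 30 °C. Released phosphate read by Malachite Green at OD620. IC50 from six concentrations; three experiments.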

[3] = system: T3, Tyrosine-protein phosphatase non-receptor type 11 (Mus musculus), P35235 [E76K]; assay: Inhibition of Ptpn11 E76K mutant in Ptpn11 E76K mutant /Mx1-Cre containing mouse bone marrow cells assessed as reduction in GM-CSF-induced colony forming units at 1.25 to 5 uM after 7 days by inverted microscopy
T3 sequence (whole entry): T1 sequence (whole entry) with E76K
Summary of the method: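 Bone marrow from Ptpn11 E76K/+/Mx1-Cre+ and +/+/Mx1-Cre+ mice, 2×10⁴ cells/mL, in 0.9% methylcellulose IMDM with 30% FBS and GM-CSF 1.0 ng/mL, plus compound or DMSO. CFU-GM and CFU-M counted at day 7, normalized to WT DMSO colonies. Mean ± SD of three experiments.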

[4] = target: T1, Tyrosine-protein phosphatase non-receptor type 11 (Mus musculus); assay: Inhibition of PTPN11 in PTPN11-expressing mouse embryonic fibroblasts assessed as inhibition of cell growth at 6 uM after 24 to 72 hrs by cell proliferation-based assay
Summary of the method: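 Ptpn11 fl/fl and Ptpn11 +/+ MEFs, both Ade-Cre+, infected with adeno-Cre, then given 6 µM compound or DMSO. Growth measured at 24, 48 and 72 h by One Solution proliferation assay. SHP2 loss confirmed by immunoblot. Triplicates from one of three experiments.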

CCOc1cc(O)c(C(=O)/C=C/c2ccc(Cl)cc2Cl)cc1CN1CCC=C(n2c(=O)[nH]c3ccccc32)C1
active: growth inhibition (GI) (NCI-H596) Dose-dependent effect | inhibition [1] Dose-dependent effect | inhibition [2] | inhibition [3] | growth inhibition (GI) [4]
